Sampled rows, rich in hits. Any-hit rate of the full collection: about 3%.
DDE Tn6 FP inh: inhibitors of Tn6 peptide binding to fibrin DD(E), primary screen, biochemical, fluorescence polarization, human fibrin, Tn6 probe. 370,000 tested, 0.21% active. Fibrinogen beta chain (Homo sapiens), P02675. Fibrin DD(E) TRITC-Tn6 fluorescence polarization displacement. inhibition, % at 8.3 µM;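 active = inhibition above a per-campaign cutoff: mean of compounds within control limits plus 3 SD, cut at about 15% in these data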;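 also: 0% = median of all compound wells on the plate and 100% = blocking peptide control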
DDE Tn7 FP inh: inhibitors of Tn7 peptide binding to fibrin DD(E), primary screen, biochemical, fluorescence polarization, human fibrin, Tn7 probe. Fibrinogen beta chain (Homo sapiens), P02675. FP displacement of FITC-Tn7 peptide from fibrin DD(E); 0% = median of compound wells per plate. inhibition, % at 8.3 µM. 370,000 tested, 0.13% active;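 active = inhibition above the mean of compounds falling within the control limits plus 3 SD of them, cut at about 14% in these data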;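 also: 0% = plate median of compound wells and 100% = 10 µM Aha-Tn7 peptide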
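Assay system: human fibrin DD(E) protein / Input: 2 µM fibrin DD(E) / Benchmarks: high control of 10 µM Aha-Tn7 peptide / Measured by: fluorescence polarization of the labelled Tn7 tracer / Medium: Tris buffer with calcium and detergent, pH 7.8 / Timing: 10 min compound pre-incubation, 3 h probe incubation at room temperature / Repeats: one replicate per compound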
PLC-gamma1 inh: PLC-gamma1 enzyme inhibitors, primary screen, biochemical, fluorescence, purified enzyme; 1-phosphatidylinositol 4,5-bisphosphate phosphodiesterase gamma-1 (Homo sapiens), P19174; fluorogenic substrate; inhibition, % at 12.2 µM; 370,000 tested, 0.84% active; AID 720700, 2013; in the data active = inhibition above about 9.5%
Target sequence (P19174 whole entry, looked up): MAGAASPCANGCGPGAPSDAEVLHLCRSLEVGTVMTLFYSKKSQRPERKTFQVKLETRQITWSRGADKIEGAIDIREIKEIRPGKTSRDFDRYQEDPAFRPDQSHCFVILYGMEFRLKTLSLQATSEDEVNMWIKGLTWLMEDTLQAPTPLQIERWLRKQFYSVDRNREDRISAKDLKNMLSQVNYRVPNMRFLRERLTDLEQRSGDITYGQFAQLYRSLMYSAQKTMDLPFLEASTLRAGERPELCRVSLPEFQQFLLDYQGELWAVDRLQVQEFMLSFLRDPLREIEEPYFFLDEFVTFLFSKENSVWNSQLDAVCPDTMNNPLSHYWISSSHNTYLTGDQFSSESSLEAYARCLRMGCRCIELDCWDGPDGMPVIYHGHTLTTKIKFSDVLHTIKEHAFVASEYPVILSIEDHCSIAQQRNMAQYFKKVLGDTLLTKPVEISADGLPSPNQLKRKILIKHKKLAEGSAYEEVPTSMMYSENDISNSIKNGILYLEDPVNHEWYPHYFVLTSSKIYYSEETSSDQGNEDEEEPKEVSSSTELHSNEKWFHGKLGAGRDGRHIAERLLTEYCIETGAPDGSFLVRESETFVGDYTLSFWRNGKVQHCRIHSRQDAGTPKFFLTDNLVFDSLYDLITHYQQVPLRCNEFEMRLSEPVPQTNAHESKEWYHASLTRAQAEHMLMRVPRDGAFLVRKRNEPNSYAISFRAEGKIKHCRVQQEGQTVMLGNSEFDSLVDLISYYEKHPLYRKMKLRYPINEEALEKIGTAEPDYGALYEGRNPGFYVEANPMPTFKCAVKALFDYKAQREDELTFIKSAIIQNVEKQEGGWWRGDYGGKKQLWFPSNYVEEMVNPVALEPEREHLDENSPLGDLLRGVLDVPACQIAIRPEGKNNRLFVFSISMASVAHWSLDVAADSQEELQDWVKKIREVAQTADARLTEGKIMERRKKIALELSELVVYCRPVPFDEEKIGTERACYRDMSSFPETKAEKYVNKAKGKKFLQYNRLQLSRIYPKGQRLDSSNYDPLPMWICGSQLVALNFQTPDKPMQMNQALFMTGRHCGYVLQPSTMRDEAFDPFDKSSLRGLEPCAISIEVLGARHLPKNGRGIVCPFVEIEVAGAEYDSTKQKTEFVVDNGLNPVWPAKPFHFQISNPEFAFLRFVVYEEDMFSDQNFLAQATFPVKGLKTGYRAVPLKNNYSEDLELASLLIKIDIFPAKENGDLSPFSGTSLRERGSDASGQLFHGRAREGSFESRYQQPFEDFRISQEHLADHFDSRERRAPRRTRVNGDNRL
CendR NRP1 mod: modulators of CendR peptide binding to NRP-1, primary screen, biochemical, fluorescence polarization, uHTS. FAM-RPARPAR peptide binding to NRP-1. Neuropilin-1 (Homo sapiens), O14786. inhibition, % at 25 µM. AID 602438, 2012. 360,000 tested, 0.85% active;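 active = inhibition or corrected inhibition above about 18%, plus a signal ratio from 0.5 to 1.5, limit read from the data, passing the limit was not always enough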
PLCb3 inh: human PLC-beta3 inhibitors, primary screen, biochemical, fluorescence. 1-phosphatidylinositol 4,5-bisphosphate phosphodiesterase beta-3 (Homo sapiens), Q01970. inhibition, % at 12.2 µM. Purified PLC-beta3, fluorogenic substrate. AID 720704, 2013. 370,000 tested, 0.18% active; in the data active = inhibition above about 11%;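 also: 0% = median of compound wells on plate and 100% = full blocker control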
proKLK7 act: proKLK7 zymogen activators, primary screen, biochemical, fluorescence intensity. Kallikrein-7 (Homo sapiens), P49862. purified proKLK7, EDANS-DABCYL substrate fluorescence; 100% is mature enzyme control, 0% vehicle. activation, % at 7 µM. 370,000 tested, 0.9% active;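 active = activation above the mean of all tested compounds plus 3 SD, computed per campaign excluding outliers beyond control limits, cut at about 13% in these data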
DDE Tn6 FP ctr: DD(E)-Tn6 binding inhibition, counter-screen; inhibition, % at 8.3 µM; Fibrin DD(E), TRITC-Tn6 fluorescence polarization displacement; 0% = median of compound wells, not DMSO; shares compounds with DDE Tn6 FP inh; AID 720621; 680 tested, 2% active;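 active = inhibition above the mean of test compounds lying between the control limits plus 3 SD of those, cut at about 14% in these data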;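 also: 0% = median of compound wells and 100% = wells with Aha-Tn7 blocking peptide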
Tn6 DDE conf: inhibitors of Tn6 peptide binding to fibrin DD(E), confirmation, biochemical, fluorescence polarization, human fibrin, Tn6 probe; shares compounds with DDE Tn6 FP inh; FP displacement of TRITC-Tn6 peptide from DD(E); 0% = per-plate median of test wells; inhibition, % at 8.3 µM; 680 tested, 10% active; AID 720631, 2013;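 active = inhibition above the mean of compounds lying within the control limits plus 3 SD, cut at about 16% in these data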;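 also: 100% = high control wells holding a competing inhibitor peptide at 10 µM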
An asterisk follows results filed as active; i = inactive; . = no result given; + = active, no number; ! = not confirmed by another sample.

SMILES	DDE Tn6 FP inh	DDE Tn7 FP inh	PLC-gamma1 inh	CendR NRP1 mod	PLCb3 inh	proKLK7 act	DDE Tn6 FP ctr	Tn6 DDE conf
O=C(CSc1nc2ccccc2[nH]1)NN=Cc1c(F)cccc1Cl	10	-3	-1	.	-2	1	.	.
O=C(c1cc(C2CC2)on1)N(C1CCCCC1)C1CCOCC1	0	4	-2	.	-4	1	.	.
COCCCNC(=O)C[C@H]1C[C@@]2(C(=O)OC)C(=C[C@H](C3CCCC3)O[C@@H]2C)N(CCc2ccc(OC)c(OC)c2)C1=O	1	-3	-2	.	0	0	.	.
Cc1ccc(/C=C/C(=O)c2ccc(O)cc2)cc1	6	-1	3	-43	-5	0	.	.
CC1(C)c2ccccc2N2CC(=O)N(CC(N)=O)C21C (configuration not stated)	76*	-12	-12	-126	-12	0	-3	-5
CC(=O)Nc1sc2c(c1-c1nc3ccccc3s1)CCOC2	16*	-1	i	.	i	.	11	7
Cc1ccc(-c2nnc(SCC(=O)N/N=C/c3ccccc3C(=O)O)n2-c2ccc(C)cc2)cc1	-4	-6	0	-3	-5	0	.	.
Cc1ccccc1CS(=O)(=O)Cc1ccc(C(=O)Nc2c(C)cccc2C)o1	1	-4	-1	.	0	0	.	.
CC(C)NC(=O)CSc1ccccc1C(=O)N1CCN(S(=O)(=O)/C=C/c2ccccc2)CC1	8	0	1	2	-9	0	.	.
Cc1cccc(NC(=O)C2CCN(S(=O)(=O)c3ccc(Cl)cc3)CC2)n1	17*	6	0	0	-1	-1	-3	-5
CC1(C)CC(=O)C2=C(C1)N1C(=C(C#N)C2c2ccccc2Cl)N=C(N)c2ccccc21 (configuration not stated)	17*	-6	-26	-12	-30	0	2	0
Cc1ccc(S(=O)(=O)NCCC(=O)OCc2ccc([N+](=O)[O-])cc2)cc1C	18*	-2	-1	-8	-5	0	5	5
CCOC(=O)C(CNc1ccc(OCc2ccccc2)cc1)NC(=O)c1ccccc1 (configuration not stated)	0	0	0	.	0	0	.	.
CCC(=O)Nc1cc(OC)c(NC(=S)Nc2ccccc2CC)cc1OC	74*	1	-9	2	-8	0	4	-7
O=C(Nc1nc(-c2ccc3c(c2)OCCO3)cs1)c1ccco1	2	1	-11	-7	-23	0	.	.
COC(=O)[C@]12C[C@H](CC(=O)NCCCN3CCCC3=O)C(=O)N(Cc3ccco3)C1=C[C@H](C1CCCC1)O[C@@H]2C	-3	-5	0	.	1	0	.	.
O=C(Cc1ccccc1)Nc1ccc(N2CCOCC2)cc1	-2	-4	0	0	-2	1	.	.
CC(C)C(Cl)=NOC(=O)Nc1ccc(S(N)(=O)=O)cc1	16*	-11	5	4	3	0	7	8
CC(C)c1ccc(CNc2nnnn2C)cc1	19*	4	-1	1	-9	0	0	0
CCOc1ccc(-n2c(SCC(=O)Nc3ccccc3-c3ccccc3)nnc2-c2ccncc2)cc1	-2	5	0	.	4	0	.	.
O=C1CCCC/C1=C\Nc1ccc(O)cc1	27*	5	-42	1	-55	0	4	0
COc1ccccc1C(=O)COC(=O)C(NC(=O)Cc1ccccc1)C(C)C (configuration not stated)	+	1	-6	-5	-11	0	-5	-15
NC(=O)C1(N2CCCCC2)CCN(C(=O)CSc2nc3ccccc3s2)CC1	17*	3	-1	5	2	0	3	2
O=C(O)c1ccc(-n2nc(C(F)(F)F)c3c2CCCC3)cc1	21*!	2	-3	-1	0	1	4	3
COc1cc2sc3ccc(-c4ccc(CN5CCOCC5)cc4)cc3c(=O)c2cc1OC	18*	1	-44	-13	-67	-3	5	-3
SMILES	DDE Tn6 FP inh	DDE Tn7 FP inh	PLC-gamma1 inh	CendR NRP1 mod	PLCb3 inh	proKLK7 act	DDE Tn6 FP ctr	Tn6 DDE conf
COc1ccc(C)cc1S(=O)(=O)N1CCN(c2ccccc2)CC1	16*	3	-1	-5	-3	0	2	2
Cc1ccccc1C(=O)N1CCC(C(=O)Nc2ccccn2)CC1	44*	2	-1	4	-8	-1	1	-4
CN(c1ccc(OCC(=O)OCC(=O)Nc2ccccc2)cc1)S(=O)(=O)c1ccc(F)cc1	-2	4	4	6	1	-1	.	.
Cc1ccc(NC(=O)C(OC(=O)c2ccc(NC(N)=O)cc2)c2ccccc2)cc1Cl (configuration not stated)	34*	0	5	-8	2	0	1	-1
O=C(c1ccc([N+](=O)[O-])cc1)N1CCN=C1SCc1ccccc1	-7	-2	1	-5	0	-1	.	.
Cc1ccccc1CN1CCCCC(NC(=O)c2cc(-c3ccccc3)no2)C1=O (configuration not stated)	-11	2	1	.	-1	1	.	.
O=C(CSc1nnc(-c2ccccc2F)n1Cc1ccco1)Nc1ccccc1-c1ccccc1	8	-2	1	.	-2	0	.	.
COc1ccc(/C=N\NC(=O)c2cc3c(ccc4ccccc43)o2)cc1O	-3	-2	-170	-6	-271	-3	.	.
COc1cc(NCCCC(C)N)c2ncccc2c1 (configuration not stated)	52*	1	-15	44*	-30	0	-1	20*
O=C1CCCC(O)=C1N=Nc1c(Cl)cc(C(F)(F)F)cc1Cl	43*	1	2	5	-5	0	-2	-9
CC(C)(C)CCN1C[C@@H]2C(CNC(=O)c3cc(Cl)cc(Cl)c3)[C@@H]2C1 (some centres not stated)	-2	3	1	.	4	.	.	.
COC(=O)c1ccc(Cn2ccc3ccc(-c4ccc5ccn(C(=O)c6cccc(OC)c6)c5c4)cc32)cc1	-6	-4	-16	.	-34	-10	.	.
O=C(CSc1ccc(-c2nc3ccccc3[nH]2)cn1)Nc1ccc(S(=O)(=O)NC2CC2)cc1	182*	-4	-11	4	-18	-2	9	-12

High-throughput results (PubChem BioAssay)
